In ChEMBL document CHEMBL1125911, “Synthesis and biological activity of new HMG-CoA reductase inhibitors. 3. Lactones of 6-phenoxy-3,5-dihydroxyhexanoic acids” (J Med Chem, 1991):

Legend:
[1] = target: T1, 3-hydroxy-3-methylglutaryl-coenzyme A reductase (Rattus norvegicus) (UniProt P51639); experiment: (§1) Inhibition of HMG-CoA reductase compared to mevinolin.
T1 sequence (whole entry): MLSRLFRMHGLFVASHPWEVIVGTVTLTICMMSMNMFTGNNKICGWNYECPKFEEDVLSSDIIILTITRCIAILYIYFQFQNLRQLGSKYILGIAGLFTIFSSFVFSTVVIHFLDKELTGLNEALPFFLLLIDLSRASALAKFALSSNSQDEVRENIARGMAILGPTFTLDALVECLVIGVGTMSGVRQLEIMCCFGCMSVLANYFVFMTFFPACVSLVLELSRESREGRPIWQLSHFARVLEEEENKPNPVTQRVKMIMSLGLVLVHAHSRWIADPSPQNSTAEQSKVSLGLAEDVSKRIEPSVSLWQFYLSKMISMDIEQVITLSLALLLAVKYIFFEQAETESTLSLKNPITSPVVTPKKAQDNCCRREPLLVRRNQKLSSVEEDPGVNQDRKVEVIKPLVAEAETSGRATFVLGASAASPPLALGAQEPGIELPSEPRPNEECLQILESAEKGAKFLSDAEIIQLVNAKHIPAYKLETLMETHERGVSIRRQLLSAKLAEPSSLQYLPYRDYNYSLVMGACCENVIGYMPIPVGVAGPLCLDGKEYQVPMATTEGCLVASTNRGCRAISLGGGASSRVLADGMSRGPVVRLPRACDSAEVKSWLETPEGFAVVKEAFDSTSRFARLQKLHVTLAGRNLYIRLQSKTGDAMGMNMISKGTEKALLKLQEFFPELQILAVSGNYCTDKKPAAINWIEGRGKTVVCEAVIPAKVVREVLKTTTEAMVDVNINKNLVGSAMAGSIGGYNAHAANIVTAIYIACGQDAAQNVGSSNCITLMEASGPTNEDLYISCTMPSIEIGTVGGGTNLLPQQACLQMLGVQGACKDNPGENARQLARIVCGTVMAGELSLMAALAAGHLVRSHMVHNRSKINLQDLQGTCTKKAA
How it was run: (§2)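 Solubilized, partially purified rat liver HMG-CoA reductase. IC50 from four or five inhibitor concentrations. Relative potency compared IC50 with mevinolin (set to 100), corrected for molecular weight.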

[2] = target: T2, 3-hydroxy-3-methylglutaryl-coenzyme A reductase (Rattus norvegicus, UniProt P51639); experiment: In vitro inhibition of HMG-CoA reductase in solubilized rat liver.
T2 sequence (P51639 whole entry): T1 sequence (whole entry)

[3] = target: T3, 3-hydroxy-3-methylglutaryl-coenzyme A reductase (Homo sapiens) (UniProt P04035); experiment: as §1; assay type: functional; how it was run: as §2
T3 sequence (whole entry): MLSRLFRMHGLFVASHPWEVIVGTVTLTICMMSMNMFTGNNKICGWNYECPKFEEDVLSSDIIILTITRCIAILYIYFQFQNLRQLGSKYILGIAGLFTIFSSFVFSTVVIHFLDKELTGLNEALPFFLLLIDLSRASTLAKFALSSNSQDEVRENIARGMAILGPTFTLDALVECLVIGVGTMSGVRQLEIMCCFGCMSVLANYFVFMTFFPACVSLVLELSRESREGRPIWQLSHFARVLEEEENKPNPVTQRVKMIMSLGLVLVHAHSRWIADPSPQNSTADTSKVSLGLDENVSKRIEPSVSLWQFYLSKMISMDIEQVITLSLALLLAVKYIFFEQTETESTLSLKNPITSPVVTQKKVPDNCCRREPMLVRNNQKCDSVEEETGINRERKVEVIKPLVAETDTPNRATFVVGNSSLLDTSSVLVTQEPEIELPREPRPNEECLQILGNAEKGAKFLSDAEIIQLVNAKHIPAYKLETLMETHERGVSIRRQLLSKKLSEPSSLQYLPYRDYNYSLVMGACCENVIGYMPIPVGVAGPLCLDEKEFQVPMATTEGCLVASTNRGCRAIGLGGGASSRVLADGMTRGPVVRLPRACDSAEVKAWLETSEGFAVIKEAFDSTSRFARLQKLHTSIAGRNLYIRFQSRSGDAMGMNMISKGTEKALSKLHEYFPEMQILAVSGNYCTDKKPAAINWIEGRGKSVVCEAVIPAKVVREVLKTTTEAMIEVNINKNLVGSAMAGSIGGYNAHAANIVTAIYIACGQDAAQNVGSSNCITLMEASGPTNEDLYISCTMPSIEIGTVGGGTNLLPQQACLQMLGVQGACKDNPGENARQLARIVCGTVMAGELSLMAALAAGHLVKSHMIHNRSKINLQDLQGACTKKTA

[4] = target: T4, 3-hydroxy-3-methylglutaryl-coenzyme A reductase (Homo sapiens, UniProt P04035); experiment: Inhibition of the incorporation of sodium [14C]acetate into cholesterol in HEP G2 cells.; assay type: functional, cell-based, HepG2
T4 sequence (P04035 whole entry): T3 sequence (whole entry)

## Cc1cc(Cl)cc(CC2CCCCC2)c1OCC(O)C[C@@H](O)CC(=O)O (stereo not given in full)
[1]
  Relative potency: 12
[2]
  IC50: 75 nM

## Cc1cc(Cl)cc(C(c2ccc(F)cc2)c2ccc(F)cc2)c1OCC(O)C[C@@H](O)CC(=O)O (stereo not given in full)
[2]
  IC50: 70 nM

## CCC(C)(C)OC(=O)C(c1cc(C)cc(C)c1OCC(O)C[C@@H](O)CC(=O)O)C1CCCCC1 (stereo in doubt; 11s) [listing 1 of 2 here]
[3]
  Relative potency: 3

## Cc1nc2ccccc2c(-c2ccccc2)c1OCC(O)C[C@@H](O)CC(=O)O (stereo not given in full)
[3]
  Relative potency: < 1
[1]
  Relative potency: < 1
[4]
  IC50: > 5000 nM
[2]
  IC50: > 1000 nM

## O=C(O)C[C@H](O)CC(O)COc1c(CCCOc2ccc(F)cc2)cc(Cl)cc1C1CCCC1 (stereo not given in full)
[1]
  Relative potency: < 1
[2]
  IC50: > 1000 nM

## Cc1cc(C)c(OCC(O)C[C@@H](O)CC(=O)O)c(C(CC(C)C)c2ccc(F)cc2)c1 (stereo not given in full)
[2]
  IC50: 140 nM

## O=C(O)C[C@H](O)CC(O)COc1c(Cl)cc(Cl)cc1C(F)(F)C1CCCCC1 (stereo not given in full)
[3]
  Relative potency: 2
[4]
  IC50: 2500 nM
[2]
  IC50: 85 nM

## O=C(O)C[C@H](O)CC(O)COc1c(Cl)cc(Cl)cc1C(F)=C1CCCCC1 (stereo not given in full)
[1]
  Relative potency: 9
[2]
  IC50: 95 nM

## CCC(C)(C)C(=O)NC(c1cc(C)cc(C)c1OCC(O)C[C@@H](O)CC(=O)O)C1CCCCC1 (stereo in doubt; 11x) [listing 1 of 2 here]
[3]
  Relative potency: < 1

## Cc1cccc(CCCOc2ccc(F)cc2)c1OCC(O)C[C@@H](O)CC(=O)O (stereo not given in full)
[1]
  Relative potency: 3
[2]
  IC50: 250 nM

## CCC(C)(C)OC(=O)C(c1cc(C)cc(C)c1OCC(O)C[C@@H](O)CC(=O)O)C1CCCCC1 (stereo in doubt; 11r) [listing 1 of 2 here]
[3]
  Relative potency: < 1
[1]
  Relative potency: 12

## Cc1c(OCC(O)C[C@@H](O)CC(=O)O)c(-c2ccc(F)cc2)nc2ccccc12 (stereo not given in full)
[3]
  Relative potency: < 1
[1]
  Relative potency: 1
[4]
  IC50: > 5000 nM
[2]
  IC50: 1000 nM

## CC(C)c1c(OCC(O)C[C@@H](O)CC(=O)O)c(-c2ccc(F)cc2)nc2ccccc12 (stereo not given in full)
[3]
  Relative potency: 20
[1]
  Relative potency: 16
[4]
  IC50: 250 nM
[2]
  IC50: 50 nM

## O=C(O)C[C@H](O)CC(O)COc1cc(OCc2ccc(F)cc2)c(Cl)cc1Cl (stereo not given in full)
[1]
  Relative potency: 3
[2]
  IC50: 260 nM

## O=C(O)C[C@H](O)CC(O)COc1c(Cl)cc(Cl)cc1-c1ccccc1 (stereo not given in full)
[1]
  Relative potency: 5
[2]
  IC50: 190 nM

## CC(C)c1c(OCC(O)C[C@@H](O)CC(=O)O)c(C(c2ccc(F)cc2)c2ccc(F)cc2)cc2ccccc12 (stereo not given in full)
[3]
  Relative potency: 2
[1]
  Relative potency: 2
[4]
  IC50: 3500 nM
[2]
  IC50: 380 nM

## Cc1cc(Cl)c(OCC(O)C[C@@H](O)CC(=O)O)c(C(c2ccc(F)c(C)c2)c2ccc(F)c(C)c2)c1 (stereo not given in full)
[2]
  IC50: 270 nM

## COc1ccc(C(c2ccc(F)cc2)c2cc(C)cc(C)c2OCC(O)C[C@@H](O)CC(=O)O)cc1 (stereo not given in full)
[2]
  IC50: 100 nM

## Cc1c(OCC(O)C[C@@H](O)CC(=O)O)c(C(c2ccc(F)cc2)c2ccc(F)cc2)cc2ccccc12 (stereo not given in full)
[3]
  Relative potency: < 1
[4]
  IC50: 20000 nM
[2]
  IC50: 900 nM

## Cc1cc(Cl)cc(CCCOc2ccc(Cl)cc2)c1OCC(O)C[C@@H](O)CC(=O)O (stereo not given in full)
[1]
  Relative potency: 15
[2]
  IC50: 50 nM

## Cc1cc(C(c2ccc(F)c(C)c2)c2cc(Cl)cc(Cl)c2OCC(O)C[C@@H](O)CC(=O)O)ccc1F (stereo not given in full)
[2]
  IC50: 1000 nM

## O=C(O)C[C@H](O)CC(O)COc1c(Cl)cc(Cl)cc1C(c1ccc(F)cc1)c1ccc(F)cc1 (stereo in doubt; 11pp)
[2]
  IC50: 950 nM

## Cc1cc(C)c(OCC2C[C@@H](O)CC(=O)O2)c(C(Cl)C2CCCCC2)c1 (stereo not given in full)
[3]
  Relative potency: < 1
[4]
  IC50: 6500 nM
[2]
  IC50: > 1000 nM

## CCC(C)(C)OC(=O)C(c1cc(C)cc(C)c1OCC(O)C[C@@H](O)CC(=O)O)C1CCCCC1 (stereo in doubt; 11s) [listing 2 of 2 here]
[4]
  IC50: 1700 nM
[2]
  IC50: 500 nM

## Cc1cc(C)c(OCC(O)C[C@@H](O)CC(=O)O)c(C(C)c2ccc(F)cc2)c1 (stereo not given in full)
[2]
  IC50: 160 nM

## CCC(C)(C)C(=O)NC(c1cc(C)cc(C)c1OCC(O)C[C@@H](O)CC(=O)O)C1CCCCC1 (stereo in doubt; 11w) [listing 1 of 2 here]
[3]
  Relative potency: < 1
[1]
  Relative potency: 2

## CCC(C)(C)C(=O)NC(c1cc(C)cc(C)c1OCC(O)C[C@@H](O)CC(=O)O)C1CCCCC1 (stereo in doubt; 11x) [listing 2 of 2 here]
[4]
  IC50: 10000 nM
[2]
  IC50: 470 nM

## O=C(O)C[C@H](O)CC(O)COc1c(Cl)cc(Cl)cc1CC1CCCCC1 (stereo not given in full)
[1]
  Relative potency: 31
[2]
  IC50: 27 nM

## CC(C)c1cc(-c2ccccc2)cc(CC2CCCCC2)c1OCC(O)C[C@@H](O)CC(=O)O (stereo not given in full)
[3]
  Relative potency: 50
[1]
  Relative potency: 2
[4]
  IC50: 100 nM
[2]
  IC50: 400 nM

## O=C(O)C[C@H](O)CC(O)COc1c(CCCOc2ccc(F)cc2)cccc1C1CCCC1 (stereo not given in full)
[1]
  Relative potency: < 1
[2]
  IC50: > 1000 nM

## Cc1cc(Cl)cc(CCCOc2ccc(F)cc2)c1OCC(O)C[C@@H](O)CC(=O)O (stereo not given in full)
[1]
  Relative potency: 10
[2]
  IC50: 80 nM

## CCC(C)(C)C(=O)NC(c1cc(C)cc(C)c1OCC(O)C[C@@H](O)CC(=O)O)C1CCCCC1 (stereo in doubt; 11w) [listing 2 of 2 here]
[4]
  IC50: 15000 nM
[2]
  IC50: 320 nM

## CCC(C)(C)OC(=O)C(c1cc(C)cc(C)c1OCC(O)C[C@@H](O)CC(=O)O)C1CCCCC1 (stereo in doubt; 11r) [listing 2 of 2 here]
[4]
  IC50: 12000 nM
[2]
  IC50: 60 nM

## O=C(O)C[C@H](O)CC(O)COc1c(Cl)cc(Cl)cc1C(=O)C1CCCCC1 (stereo not given in full)
[1]
  Relative potency: 4
[2]
  IC50: 190 nM

## Cc1cc(C)c(OCC(O)C[C@@H](O)CC(=O)O)c(C(c2ccc(F)cc2)c2cccc(C(F)(F)F)c2)c1 (stereo not given in full)
[2]
  IC50: 90 nM

## Cc1cc(C)c(OCC(O)C[C@@H](O)CC(=O)O)c(C(c2ccc(F)cc2)C2CCCCC2)c1 (stereo not given in full)
[1]
  Relative potency: 8
[2]
  IC50: 95 nM

## Cc1cc(C)c(OCC(O)C[C@@H](O)CC(=O)O)c(C(c2ccc(F)cc2)c2ccc(F)cc2)c1 (stereo not given in full)
[2]
  IC50: 70 nM

## O=C(O)C[C@H](O)CC(O)COc1c(Cl)cc(Cl)cc1C(CCOc1ccc(F)cc1)c1ccc(F)cc1 (stereo not given in full)
[1]
  Relative potency: 4
[2]
  IC50: 150 nM

## Cc1cc(C)c(OCC(O)C[C@@H](O)CC(=O)O)c(CC2CCCCC2)c1 (stereo not given in full)
[1]
  Relative potency: 9
[2]
  IC50: 100 nM
